Reference: PMC10925177 (bioRxiv, 2024)

Assays:
[1] = tested on: GLP mRNA; test: RT-qPCR of GLP mRNA in H1299 cells; assay type: cell-based; details: 3 μM, 24 h, normalized to DMSO
Outline: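 H1299 cells were treated with DMSO or test compound at 3 μM for 24 h. Total RNA was extracted and reverse-transcribed to cDNA. qPCR used gene-specific primers for G9a and GLP, and a GAPDH primer set was included.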

[2] = tested on: panel of 21 protein methyltransferases; test: Selectivity panel, radioactive methyltransferase assays; assay type: biochemical; details: 10 μM compound, duplicate
Outline: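 The selectivity screen covered 21 protein methyltransferases in radioisotope-based MT HotSpot methyltransferase assays run by a contract laboratory. Test compound was at 10 μM. Each assay was run in duplicate and reported as mean ± SD of the two replicates.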

[3] = biological target: T1, SET7/9 (Homo sapiens, UniProt Q8WTS6); test: Western blot of SET7/9 protein level in 22Rv1 cells; assay type: cell-based; details: indicated concentration, 24 h, WB
T1 sequence (Q8WTS6 1-366): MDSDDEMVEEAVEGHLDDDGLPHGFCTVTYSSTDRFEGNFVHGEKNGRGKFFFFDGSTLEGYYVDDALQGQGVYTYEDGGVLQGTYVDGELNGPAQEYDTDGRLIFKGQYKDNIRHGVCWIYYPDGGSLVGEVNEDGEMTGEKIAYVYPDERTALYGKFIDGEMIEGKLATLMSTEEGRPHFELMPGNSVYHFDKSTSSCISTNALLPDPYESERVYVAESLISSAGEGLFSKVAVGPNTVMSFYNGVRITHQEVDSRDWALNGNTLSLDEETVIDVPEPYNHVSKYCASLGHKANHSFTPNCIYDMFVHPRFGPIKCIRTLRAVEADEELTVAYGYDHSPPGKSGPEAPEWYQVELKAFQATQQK
Outline: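 22Rv1 cells were treated with the test compound at the indicated concentrations for 24 h. Cells were lysed in RIPA containing protease inhibitor cocktail, and protein was resolved by SDS-PAGE and transferred to PVDF. Primary antibody was applied overnight at 4 °C, with β-actin as loading control. Blots are representative of two independent experiments.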

[4] = biological target: T2, G9a (Homo sapiens, UniProt Q96KQ7); test: G9a radioactive methyltransferase assay; assay type: biochemical; details: indicated concentrations, duplicate (Figure 4B)
T2 sequence (Q96KQ7 1-1210): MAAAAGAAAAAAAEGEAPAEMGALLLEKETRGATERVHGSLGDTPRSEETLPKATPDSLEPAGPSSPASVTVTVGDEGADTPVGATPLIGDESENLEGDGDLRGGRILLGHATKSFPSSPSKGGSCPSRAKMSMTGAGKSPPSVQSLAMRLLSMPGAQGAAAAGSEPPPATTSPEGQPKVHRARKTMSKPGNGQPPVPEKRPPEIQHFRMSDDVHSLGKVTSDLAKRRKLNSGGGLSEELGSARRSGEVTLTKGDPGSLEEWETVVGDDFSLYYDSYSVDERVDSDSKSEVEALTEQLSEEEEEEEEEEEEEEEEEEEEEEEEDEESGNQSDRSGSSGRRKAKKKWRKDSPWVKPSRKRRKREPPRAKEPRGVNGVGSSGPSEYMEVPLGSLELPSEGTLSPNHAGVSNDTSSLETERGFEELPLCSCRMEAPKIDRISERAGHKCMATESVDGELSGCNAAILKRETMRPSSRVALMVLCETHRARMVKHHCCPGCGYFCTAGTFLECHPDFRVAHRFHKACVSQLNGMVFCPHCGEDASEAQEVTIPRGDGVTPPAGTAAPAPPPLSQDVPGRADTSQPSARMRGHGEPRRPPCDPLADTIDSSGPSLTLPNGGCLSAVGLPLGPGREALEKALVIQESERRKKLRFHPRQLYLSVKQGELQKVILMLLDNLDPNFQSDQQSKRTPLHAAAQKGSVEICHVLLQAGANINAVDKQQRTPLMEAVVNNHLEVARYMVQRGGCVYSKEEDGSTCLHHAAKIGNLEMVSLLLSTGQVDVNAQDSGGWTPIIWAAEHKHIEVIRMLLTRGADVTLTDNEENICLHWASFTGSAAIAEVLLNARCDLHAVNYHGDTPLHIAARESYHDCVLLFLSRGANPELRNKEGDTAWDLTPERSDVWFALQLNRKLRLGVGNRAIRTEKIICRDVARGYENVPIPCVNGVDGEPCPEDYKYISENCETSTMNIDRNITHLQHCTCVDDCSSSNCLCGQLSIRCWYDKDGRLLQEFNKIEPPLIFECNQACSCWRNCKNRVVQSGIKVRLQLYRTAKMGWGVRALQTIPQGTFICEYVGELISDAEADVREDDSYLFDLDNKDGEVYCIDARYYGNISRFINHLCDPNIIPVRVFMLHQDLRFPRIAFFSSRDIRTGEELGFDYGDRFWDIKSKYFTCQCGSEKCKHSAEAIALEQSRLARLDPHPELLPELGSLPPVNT
Outline: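 Enzyme activity was measured with a radioisotope-based MT HotSpot methyltransferase assay run by a contract laboratory. Test compounds were run at the indicated concentrations, in duplicate. Data are mean ± SD of the two duplicate experiments.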

[5] = biological target: EZH2 (Homo sapiens, UniProt Q15910); test: Radioactive methyltransferase assay, EZH2; assay type: biochemical; details: 10 μM compound
EZH2, sequence (Q15910 whole entry): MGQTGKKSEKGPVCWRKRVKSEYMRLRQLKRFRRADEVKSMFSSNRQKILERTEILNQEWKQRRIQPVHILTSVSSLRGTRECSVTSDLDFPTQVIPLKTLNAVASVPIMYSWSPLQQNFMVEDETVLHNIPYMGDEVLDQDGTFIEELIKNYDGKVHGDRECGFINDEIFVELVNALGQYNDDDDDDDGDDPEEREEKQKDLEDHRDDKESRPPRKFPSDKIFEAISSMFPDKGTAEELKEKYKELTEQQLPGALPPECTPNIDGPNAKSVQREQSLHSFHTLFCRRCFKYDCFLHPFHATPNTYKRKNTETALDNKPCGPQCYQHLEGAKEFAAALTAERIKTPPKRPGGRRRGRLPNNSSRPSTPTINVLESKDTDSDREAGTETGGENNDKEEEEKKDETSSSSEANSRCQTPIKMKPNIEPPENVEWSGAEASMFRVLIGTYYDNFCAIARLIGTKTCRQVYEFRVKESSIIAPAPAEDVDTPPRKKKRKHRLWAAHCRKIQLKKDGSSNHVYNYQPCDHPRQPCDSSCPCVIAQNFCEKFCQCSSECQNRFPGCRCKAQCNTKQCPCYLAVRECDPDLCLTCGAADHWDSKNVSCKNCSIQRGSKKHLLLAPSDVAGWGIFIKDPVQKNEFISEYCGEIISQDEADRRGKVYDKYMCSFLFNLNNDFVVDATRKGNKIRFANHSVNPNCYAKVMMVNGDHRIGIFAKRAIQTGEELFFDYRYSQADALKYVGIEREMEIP
EZH2, sequence (O75530 whole entry partner): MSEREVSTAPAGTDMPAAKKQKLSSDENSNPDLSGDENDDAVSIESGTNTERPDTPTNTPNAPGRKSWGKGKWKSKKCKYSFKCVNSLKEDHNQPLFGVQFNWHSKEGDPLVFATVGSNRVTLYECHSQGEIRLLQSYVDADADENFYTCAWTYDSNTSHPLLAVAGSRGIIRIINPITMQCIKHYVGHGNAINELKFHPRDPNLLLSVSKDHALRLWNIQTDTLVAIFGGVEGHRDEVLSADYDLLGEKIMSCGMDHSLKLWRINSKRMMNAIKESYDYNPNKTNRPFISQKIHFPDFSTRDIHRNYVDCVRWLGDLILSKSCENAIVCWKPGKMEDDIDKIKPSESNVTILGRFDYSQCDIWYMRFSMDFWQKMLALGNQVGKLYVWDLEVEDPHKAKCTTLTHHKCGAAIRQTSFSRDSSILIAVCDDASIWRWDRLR
EZH2, sequence (Q15022 whole entry partner): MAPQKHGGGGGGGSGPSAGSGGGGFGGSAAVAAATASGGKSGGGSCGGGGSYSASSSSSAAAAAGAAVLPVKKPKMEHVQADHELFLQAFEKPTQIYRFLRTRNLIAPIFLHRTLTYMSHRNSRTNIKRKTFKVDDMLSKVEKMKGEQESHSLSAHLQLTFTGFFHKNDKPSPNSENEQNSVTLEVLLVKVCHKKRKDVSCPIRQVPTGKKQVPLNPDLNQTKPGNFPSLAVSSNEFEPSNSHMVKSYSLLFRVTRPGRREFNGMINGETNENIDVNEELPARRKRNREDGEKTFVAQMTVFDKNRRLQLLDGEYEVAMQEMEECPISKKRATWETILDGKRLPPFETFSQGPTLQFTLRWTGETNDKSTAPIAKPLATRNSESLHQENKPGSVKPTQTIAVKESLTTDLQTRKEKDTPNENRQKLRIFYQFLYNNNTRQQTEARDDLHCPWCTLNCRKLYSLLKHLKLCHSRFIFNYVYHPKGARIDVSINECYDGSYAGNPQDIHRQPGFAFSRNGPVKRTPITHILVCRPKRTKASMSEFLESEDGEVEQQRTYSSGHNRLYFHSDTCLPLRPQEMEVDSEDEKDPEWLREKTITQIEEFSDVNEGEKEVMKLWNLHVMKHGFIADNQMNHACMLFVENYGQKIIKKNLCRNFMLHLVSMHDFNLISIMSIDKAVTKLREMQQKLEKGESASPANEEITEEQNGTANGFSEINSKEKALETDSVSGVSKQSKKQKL
EZH2, sequence (Q09028 whole entry partner): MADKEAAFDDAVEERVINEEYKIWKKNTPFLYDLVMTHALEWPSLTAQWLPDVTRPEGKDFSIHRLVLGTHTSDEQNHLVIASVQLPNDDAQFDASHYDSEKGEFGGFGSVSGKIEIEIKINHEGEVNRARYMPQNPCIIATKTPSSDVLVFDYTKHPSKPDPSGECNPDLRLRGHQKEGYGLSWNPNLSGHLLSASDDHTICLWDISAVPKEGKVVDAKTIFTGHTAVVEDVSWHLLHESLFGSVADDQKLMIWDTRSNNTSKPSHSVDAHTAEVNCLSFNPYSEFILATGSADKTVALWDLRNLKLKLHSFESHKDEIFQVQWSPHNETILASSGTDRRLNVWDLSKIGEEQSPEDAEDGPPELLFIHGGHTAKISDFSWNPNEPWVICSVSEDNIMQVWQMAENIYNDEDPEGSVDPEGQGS
EZH2, sequence (Q6ZN18 whole entry partner): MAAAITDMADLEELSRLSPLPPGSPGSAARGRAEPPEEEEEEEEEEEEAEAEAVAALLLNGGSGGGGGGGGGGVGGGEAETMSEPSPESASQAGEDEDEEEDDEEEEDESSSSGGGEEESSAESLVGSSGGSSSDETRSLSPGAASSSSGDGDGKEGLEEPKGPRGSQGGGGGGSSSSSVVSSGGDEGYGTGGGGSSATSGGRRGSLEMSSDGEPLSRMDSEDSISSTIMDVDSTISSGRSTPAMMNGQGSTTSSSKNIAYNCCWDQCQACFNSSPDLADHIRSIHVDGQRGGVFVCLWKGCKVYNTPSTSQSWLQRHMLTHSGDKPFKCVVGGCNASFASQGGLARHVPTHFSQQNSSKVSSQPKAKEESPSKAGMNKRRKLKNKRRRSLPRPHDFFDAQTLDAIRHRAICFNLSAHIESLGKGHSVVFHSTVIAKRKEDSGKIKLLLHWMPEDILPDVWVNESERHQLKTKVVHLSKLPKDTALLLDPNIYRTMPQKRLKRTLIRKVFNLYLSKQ

[6] = Mouse PK study, single IP administration; assay type: in vivo; details: C57BL/6 mice

**Q.** With COc1cc2c(NC3CCN(CCCC(=O)NCCCCCCCCCCCC(=O)N[C@H](C(=O)N4C[C@H](O)C[C@H]4C(=O)NCc4ccc(-c5scnc5C)cc4)C(C)(C)C)CC3)nc(N3CCC(F)(F)CC3)nc2cc1OCCCN1CCCC1 [Compound 10, (2S,4R)-1-((S)-2-(12-(4-(4-((2-(4,4-difluoropiperidin-1-yl)-6-methoxy-7-(3-(pyrrolidin-1-yl)propoxy)quinazolin-4-yl)amino)piperidin-1-yl)butanamido)dodecanamido)-3,3-dimethylbutanoyl)-4-hydroxy-N-(4-(4-methylthiazol-5-yl)benzyl)pyrrolidine-2-carboxamide] as the compound, how does the “mRNA levels of GLP” value [1] read?
**A.** did not significantly alter

**Q.** What about the “inhibition of panel methyltransferases” value [2] of the same compound?
**A.** ≤ 50%

**Q.** What about the SET7/9 degradation [3] of the same compound?
**A.** cannot induce the degradation

**Q.** And the “inhibition of G9a enzymatic activity” value [4]?
**A.** similarly inhibited

**Q.** What about the “inhibition of EZH2” value [5] of the same compound?
**A.** moderately inhibited

**Q.** What about the Cmax ([6]; IP, 50 mg/kg, plasma, HCl salt form) of the same compound?
**A.** 27 ± 0.6 µM

**Q.** And the “plasma exposure levels maintained up to 8 h” value ([6]; IP, 50 mg/kg, up to 8 h)?
**A.** > 5 µM

**Q.** What about the “clinical signs in the PK study” value ([6]; single IP 50 mg/kg) of the same compound?
**A.** no clinical signs were observed

**Q.** And the “tolerability in the PK study” value ([6]; single IP 50 mg/kg)?
**A.** well tolerated
